ChEMBL document CHEMBL4665872, “Rational design of cell-permeable cyclic peptides containing a d-Pro-l-Pro motif” (Bioorg Med Chem, 2020)
Where a SMILES comes first, the peptide text is derived from it. Side-chain parts run from the residue outwards. [ ]: non-standard residue; d: D form. The star is where a group is joined. X1 = NC(=O)[C@H](CCCCNC(=O)c1ccc2c(c1)C(=O)OC21c2ccc3cc(O)ccc3c2Oc2c1ccc1cc(O)ccc21)N*; 2Nal = N[C@@H](Cc1ccc2ccccc2c1)C(=O)O; AEEA = NCCOCCOCC(=O)O

Experiment: Drug uptake in human HeLa cells assessed as cytosolic entry efficiency measured as fluorescence at 5 uM incubated for 2 hrs by flow cytometry relative to CPP9 (100%)
Assay type: ADME, cell-based
Outline: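 HeLa cells seeded 24 h earlier, given 5 μM naphthofluorescein-labelled peptide in DMEM with 1% or 10% FBS, 37 °C, 2 h. Cells DPBS-washed, trypsinized, flow cytometry with 633-nm excitation, APC channel, 10,000 live-cell events gated. Signal read as cytosolic entry because NF is non-fluorescent in acidic compartments; mean ± SD of three independent experiments, relative to CPP9 (100%).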

SMILES | RFU [%]
C[C@@H]1NC(=O)[C@H](C)NC(=O)[C@H](Cc2ccccc2)NC(=O)[C@H](CCCNC(=N)N)NC(=O)[C@H](CCCNC(=N)N)NC(=O)[C@@H]2CCCN2C(=O)[C@H]2CCCN2C(=O)[C@H](CCCNC(=N)N)NC(=O)[C@H](Cc2ccc3ccccc3c2)NC(=O)[C@H](Cc2ccccc2)NC(=O)[C@H](C)NC(=O)[C@H](C)NC(=O)[C@H](CCC(=O)NCCOCCOCC(=O)N[C@@H](CCCCNC(=O)c2ccc3c(c2)C(=O)OC32c3ccc4cc(O)ccc4c3Oc3c2ccc2cc(O)ccc32)C(N)=O)NC(=O)[C@H](C)NC1=O | 22
C[C@@H]1NC(=O)[C@H](C)NC(=O)[C@H](Cc2ccccc2)NC(=O)[C@H](CCCNC(=N)N)NC(=O)[C@H](CCCNC(=N)N)NC(=O)[C@@H]2CCCN2C(=O)[C@H]2CCCN2C(=O)[C@H](CCCNC(=N)N)NC(=O)[C@@H](Cc2ccc3ccccc3c2)NC(=O)[C@H](Cc2ccccc2)NC(=O)[C@H](C)NC(=O)[C@H](C)NC(=O)[C@H](CCC(=O)NCCOCCOCC(=O)N[C@@H](CCCCNC(=O)c2ccc3c(c2)C(=O)OC32c3ccc4cc(O)ccc4c3Oc3c2ccc2cc(O)ccc32)C(N)=O)NC(=O)[C@H](C)NC1=O | 51
C[C@@H]1NC(=O)[C@H](C)NC(=O)[C@H](Cc2ccc3ccccc3c2)NC(=O)[C@H](CCCNC(=N)N)NC(=O)[C@H](CCCNC(=N)N)NC(=O)[C@@H]2CCCN2C(=O)[C@H]2CCCN2C(=O)[C@H](CCCNC(=N)N)NC(=O)[C@H](CCCNC(=N)N)NC(=O)[C@H](Cc2ccccc2)NC(=O)[C@H](C)NC(=O)[C@H](C)NC(=O)[C@H](CCC(=O)NCCOCCOCC(=O)N[C@@H](CCCCNC(=O)c2ccc3c(c2)C(=O)OC32c3ccc4cc(O)ccc4c3Oc3c2ccc2cc(O)ccc32)C(N)=O)NC(=O)[C@H](C)NC1=O | 5.7
C[C@@H]1NC(=O)[C@H](C)NC(=O)[C@H](CCCNC(=N)N)NC(=O)[C@H](CCCNC(=N)N)NC(=O)[C@H](CCCNC(=N)N)NC(=O)[C@@H]2CCCN2C(=O)[C@H]2CCCN2C(=O)[C@H](CCCNC(=N)N)NC(=O)[C@H](Cc2ccc3ccccc3c2)NC(=O)[C@H](Cc2ccccc2)NC(=O)[C@H](C)NC(=O)[C@H](C)NC(=O)[C@H](CCC(=O)NCCOCCOCC(=O)N[C@@H](CCCCNC(=O)c2ccc3c(c2)C(=O)OC32c3ccc4cc(O)ccc4c3Oc3c2ccc2cc(O)ccc32)C(N)=O)NC(=O)[C@H](C)NC1=O | 21
C[C@@H]1NC(=O)[C@H](CCCNC(=N)N)NC(=O)[C@H](CCC(=O)NCCOCCOCC(=O)N[C@@H](CCCCNC(=O)c2ccc3c(c2)C(=O)OC32c3ccc4cc(O)ccc4c3Oc3c2ccc2cc(O)ccc32)C(N)=O)NC(=O)[C@H](CCCNC(=N)N)NC(=O)[C@H](C)NC(=O)[C@H](CCCNC(=N)N)NC(=O)[C@H](Cc2ccccc2)NC(=O)[C@H](CCCNC(=N)N)NC(=O)[C@H](CCCNC(=N)N)NC(=O)[C@@H]2CCCN2C(=O)[C@H]2CCCN2C(=O)[C@@H](CCCNC(=N)N)NC(=O)[C@H](Cc2ccc3ccccc3c2)NC(=O)[C@H](Cc2ccccc2)NC1=O | 34
C[C@@H]1NC(=O)[C@H](C)NC(=O)[C@H](Cc2ccccc2)NC(=O)[C@H](CCCNC(=N)N)NC(=O)[C@H](CCCNC(=N)N)NC(=O)[C@H](C)NC(=O)[C@H](C)NC(=O)[C@@H](CCCNC(=N)N)NC(=O)[C@H](Cc2ccc3ccccc3c2)NC(=O)[C@H](Cc2ccccc2)NC(=O)[C@H](C)NC(=O)[C@H](C)NC(=O)[C@H](CCC(=O)NCCOCCOCC(=O)N[C@@H](CCCCNC(=O)c2ccc3c(c2)C(=O)OC32c3ccc4cc(O)ccc4c3Oc3c2ccc2cc(O)ccc32)C(N)=O)NC(=O)[C@H](C)NC1=O | 4.1
C[C@@H]1NC(=O)[C@H](Cc2ccc3ccccc3c2)NC(=O)[C@H](Cc2ccccc2)NC(=O)[C@H](C)NC(=O)[C@H](CCC(=O)NCCOCCOCC(=O)N[C@@H](CCCCNC(=O)c2ccc3c(c2)C(=O)OC32c3ccc4cc(O)ccc4c3Oc3c2ccc2cc(O)ccc32)C(N)=O)NC(=O)[C@H](Cc2ccccc2)NC(=O)[C@H](CCCNC(=N)N)NC(=O)[C@H](CCCNC(=N)N)NC(=O)[C@@H]2CCCN2C(=O)[C@H](C)NC1=O (cyclo([2Nal]AAPRRFE([AEEA-X1])AF)) | 46
C[C@@H]1NC(=O)[C@H](C)NC(=O)[C@H](CCCNC(=N)N)NC(=O)[C@H](CCCNC(=N)N)NC(=O)[C@H](CCCNC(=N)N)NC(=O)[C@@H]2CCCN2C(=O)[C@H]2CCCN2C(=O)[C@H](Cc2ccccc2)NC(=O)[C@H](Cc2ccc3ccccc3c2)NC(=O)[C@H](Cc2ccccc2)NC(=O)[C@H](C)NC(=O)[C@H](C)NC(=O)[C@H](CCC(=O)NCCOCCOCC(=O)N[C@@H](CCCCNC(=O)c2ccc3c(c2)C(=O)OC32c3ccc4cc(O)ccc4c3Oc3c2ccc2cc(O)ccc32)C(N)=O)NC(=O)[C@H](C)NC1=O | 8.3
C[C@@H]1NC(=O)[C@H](CCC(=O)NCCOCCOCC(=O)N[C@@H](CCCCNC(=O)c2ccc3c(c2)C(=O)OC32c3ccc4cc(O)ccc4c3Oc3c2ccc2cc(O)ccc32)C(N)=O)NC(=O)[C@H](Cc2ccccc2)NC(=O)[C@H](CCCNC(=N)N)NC(=O)[C@H](CCCNC(=N)N)NC(=O)[C@@H]2CCCN2C(=O)[C@H]2CCCN2C(=O)[C@@H](CCCNC(=N)N)NC(=O)[C@H](Cc2ccc3ccccc3c2)NC(=O)[C@H](Cc2ccccc2)NC1=O | 94
C[C@@H]1NC(=O)[C@H](Cc2ccccc2)NC(=O)[C@H](CCCNC(=N)N)NC(=O)[C@H](CCCNC(=N)N)NC(=O)[C@@H]2CCCN2C(=O)[C@H]2CCCN2C(=O)[C@@H](CCCNC(=N)N)NC(=O)[C@H](Cc2ccc3ccccc3c2)NC(=O)[C@H](Cc2ccccc2)NC(=O)[C@H](CCC(=O)NCCOCCOCC(=O)N[C@@H](CCCCNC(=O)c2ccc3c(c2)C(=O)OC32c3ccc4cc(O)ccc4c3Oc3c2ccc2cc(O)ccc32)C(N)=O)NC1=O | 8

Next, values leading:

RFU [%] | SMILES
100 | N=C(N)NCCC[C@@H]1NC(=O)[C@H](Cc2ccc3ccccc3c2)NC(=O)[C@@H](Cc2ccccc2)NC(=O)[C@H](CCC(=O)NCCOCCOCC(=O)N[C@@H](CCCCNC(=O)c2ccc3c(c2)C(=O)OC32c3ccc4cc(O)ccc4c3Oc3c2ccc2cc(O)ccc32)C(N)=O)NC(=O)[C@@H](CCCNC(=N)N)NC(=O)[C@H](CCCNC(=N)N)NC(=O)[C@@H](CCCNC(=N)N)NC1=O
32 | C[C@@H]1NC(=O)[C@H](C)NC(=O)[C@H](Cc2ccccc2)NC(=O)[C@H](CCCNC(=N)N)NC(=O)[C@@H](CCCNC(=N)N)NC(=O)[C@@H]2CCCN2C(=O)[C@H]2CCCN2C(=O)[C@H](CCCNC(=N)N)NC(=O)[C@H](Cc2ccc3ccccc3c2)NC(=O)[C@H](Cc2ccccc2)NC(=O)[C@H](C)NC(=O)[C@H](C)NC(=O)[C@H](CCC(=O)NCCOCCOCC(=O)N[C@@H](CCCCNC(=O)c2ccc3c(c2)C(=O)OC32c3ccc4cc(O)ccc4c3Oc3c2ccc2cc(O)ccc32)C(N)=O)NC(=O)[C@H](C)NC1=O
14 | C[C@@H]1NC(=O)[C@H](CC(=O)O)NC(=O)[C@H](CCC(=O)NCCOCCOCC(=O)N[C@@H](CCCCNC(=O)c2ccc3c(c2)C(=O)OC32c3ccc4cc(O)ccc4c3Oc3c2ccc2cc(O)ccc32)C(N)=O)NC(=O)[C@H](CC(=O)O)NC(=O)[C@H](C)NC(=O)[C@H](CC(=O)O)NC(=O)[C@H](Cc2ccccc2)NC(=O)[C@H](CCCNC(=N)N)NC(=O)[C@H](CCCNC(=N)N)NC(=O)[C@@H]2CCCN2C(=O)[C@H]2CCCN2C(=O)[C@@H](CCCNC(=N)N)NC(=O)[C@H](Cc2ccc3ccccc3c2)NC(=O)[C@H](Cc2ccccc2)NC1=O
84 | C[C@@H]1NC(=O)[C@H](CO)NC(=O)[C@H](C)NC(=O)[C@H](CO)NC(=O)[C@H](Cc2ccccc2)NC(=O)[C@H](CCCNC(=N)N)NC(=O)[C@H](CCCNC(=N)N)NC(=O)[C@@H]2CCCN2C(=O)[C@H]2CCCN2C(=O)[C@@H](CCCNC(=N)N)NC(=O)[C@H](Cc2ccc3ccccc3c2)NC(=O)[C@H](Cc2ccccc2)NC(=O)[C@H](CO)NC(=O)[C@H](C)NC(=O)[C@H](CO)NC(=O)[C@H](CCC(=O)NCCOCCOCC(=O)N[C@@H](CCCCNC(=O)c2ccc3c(c2)C(=O)OC32c3ccc4cc(O)ccc4c3Oc3c2ccc2cc(O)ccc32)C(N)=O)NC1=O
37 | C[C@@H]1NC(=O)[C@H](C)NC(=O)[C@H](Cc2ccccc2)NC(=O)[C@@H](CCCNC(=N)N)NC(=O)[C@H](CCCNC(=N)N)NC(=O)[C@@H]2CCCN2C(=O)[C@H]2CCCN2C(=O)[C@H](CCCNC(=N)N)NC(=O)[C@H](Cc2ccc3ccccc3c2)NC(=O)[C@H](Cc2ccccc2)NC(=O)[C@H](C)NC(=O)[C@H](C)NC(=O)[C@H](CCC(=O)NCCOCCOCC(=O)N[C@@H](CCCCNC(=O)c2ccc3c(c2)C(=O)OC32c3ccc4cc(O)ccc4c3Oc3c2ccc2cc(O)ccc32)C(N)=O)NC(=O)[C@H](C)NC1=O
33 | C[C@@H]1NC(=O)[C@H](C)NC(=O)[C@H](Cc2ccccc2)NC(=O)[C@H](CCCNC(=N)N)NC(=O)[C@H](CCCNC(=N)N)NC(=O)[C@@H]2CCCN2C(=O)[C@H]2CCCN2C(=O)[C@@H](CCCNC(=N)N)NC(=O)[C@H](Cc2ccc3ccccc3c2)NC(=O)[C@H](Cc2ccccc2)NC(=O)[C@H](C)NC(=O)[C@H](C)NC(=O)[C@H](CCC(=O)NCCOCCOCC(=O)N[C@@H](CCCCNC(=O)c2ccc3c(c2)C(=O)OC32c3ccc4cc(O)ccc4c3Oc3c2ccc2cc(O)ccc32)C(N)=O)NC(=O)[C@H](C)NC1=O
